This is an account of results in publication PMC3056322 (Journal of the American Chemical Society, 2010).

Non-standard residues stand in square brackets, D forms with d. Residues, ends and D or L forms follow the SMILES beside them. pS = N[C@@H](COP(=O)(O)O)C(=O)O

The target of test [1] is T1, Pin1-PPIase (truncated human Pin1 construct omitting the WW domain) (Homo sapiens, UniProt Q13526). The experiment in a line: 15N–1H chemical shift perturbation ligand titration. The class given is binding. In outline: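 Pin1-PPIase was titrated with the test compound, and the protein's amide 15N–1H chemical shift perturbations were followed. Kd was obtained by fitting the resulting binding isotherms.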
T1 sequence (Q13526 50-163 limits assumed): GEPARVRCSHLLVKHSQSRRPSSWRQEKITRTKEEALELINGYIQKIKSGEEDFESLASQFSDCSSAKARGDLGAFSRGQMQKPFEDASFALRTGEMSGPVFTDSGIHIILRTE

Test [2] concerns the target T1, Pin1-PPIase (truncated human Pin1 construct omitting the WW domain). Put plainly: 2-D 1H–1H EXSY of cis–trans isomerization with Pin1-PPIase. The class given is biochemical. The note with it: 1H–1H EXSY of attached P4 Hδ protons. A digest of the protocol:
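2-D 1H–1H EXSY was run on an acetylated, amidated phospho-Ser-Pro pentapeptide substrate with Pin1-PPIase. Enzyme levels relative to ligand were raised up to 20%. Cis–trans exchange rate and cis population were taken from the EXSY data.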

Test [3] has the same target. The experiment in a line: Natural abundance 13C CPMG relaxation dispersion of ligand with Pin1-PPIase. The class given is binding.
Test [4] has as its target T2, trans-locked alkene isostere inhibitor (also: pSer-Pro amide replaced by (E)CH=C alkene isostere).
T2 chain: Ac-FF[pS]PR-NH2
Put plainly: NMR chemical shift titration.

Test [5] addresses T3, FFpSPR substrate phosphopeptide (SMILES CC(=O)N[C@@H](Cc1ccccc1)C(=O)N[C@@H](Cc1ccccc1)C(=O)N[C@@H](COP(=O)(O)O)C(=O)N1CCC[C@H]1C(=O)N[C@@H](CCCNC(=N)N)C(N)=O).
T3 chain: Ac-FF[pS]PR-NH2
Put plainly: NMR chemical shift titration.

The target in test [6] is T4, cis-locked alkene isostere inhibitor (also: pSer-Pro amide replaced by (Z)CH=C alkene isostere).
T4 chain: Ac-FF[pS]PR-NH2
Put plainly: NMR chemical shift titration.

Where [7] appears, read: side-chain P4-Cδ, 1% Pin1-PPIase, two-state fit.

For `CC(=O)N[C@@H](Cc1ccccc1)C(=O)N[C@@H](Cc1ccccc1)C(=O)N[C@@H](COP(=O)(O)O)C(=O)N1CCC[C@H]1C(=O)N[C@@H](CCCNC(=N)N)C(N)=O` [FFpSPR, Ac-Phe-Phe-pSer-Pro-Arg-NH2] (Ac-FF[pS]PR-NH2), in test [1], the Kd – broadly, the concentration at which binding is half-saturated – stood at 203 ± 46 µM. In test [2] (cis population), this molecule came in with a pCIS of 12 ± 2%. Moreover, the “kex,CIS/TRANS” value in test [2] (cis–trans isomerization) came to 87 ± 4 s⁻¹. In addition, the kex in test [3] (P4-Cα and F1-Cα, 1% Pin1-PPIase) is 200 to 800 s⁻¹; in test [3] (setting [7]), 85 ± 9 s⁻¹. In test [3] (R5-Cα, 1% Pin1-PPIase), the “C-terminal R5-Cα dispersion” value is “strong dispersion”. Also, in test [3] (setting [7]), the pminor was found to be 17 ± 4%. Besides, in test [3] (with Pin1-PPIase, lower temperature), the “13C dispersion at lower temperature” value was “decrease in FFpSPR dispersion”.

B1: Pin1 PPIase domain (protein)
chain: PARVRCSHLLVKHSQSRRPSSWRQEKITRTKEEALELINGYIQKIKSGEEDFESLASQFSDCSSAKARGDLGAFSRGQMQKPFEDASFALRTGEMSGPVFTDSGIHIILRTE
B1: the figures for the Kd in test [4], in test [5] and in test [6] were 78 µM, 203 µM and 7 µM, respectively.
